Assay results from PMC4210426 (The Journal of General Physiology, 2014).
Where “and” joins values, the source holds several entries; their conditions need not be identical. Identical values can stand only once. Like-named read-outs stand apart in the source and are kept apart here. Blank lines part the entries; values can stand above or below the compound they belong to.

How the values were obtained:
CNG channels = settings: ref Fodor et al., 1997a,b; cited from earlier work
[1] = target: T1, Slo1-C430S-A313C channels (Mus musculus, UniProt Q08460, A378C/C495S); settings: 1 mM MTSET, ref Zhou et al., 2011, cited from earlier work
BK channels [2] = assay: bbTBA block of BK channels; type: cell-based; settings: assuming a zδ of 0.148 e assigned to the forward rate
BK channels [3] = settings: at 100 mV; ref Wilkens and Aldrich, 2006; cited from earlier work
BK channels (mSlo1) [4] = target: T2, BK channels (mSlo1) (Mus musculus, UniProt Q08460); type: cell-based
Summary of the method: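 Oocyte inside-out patches at ∼22–25°C. Pipette (mM): 140 K-methanesulfonate, 20 KOH, 10 HEPES, 2 MgCl2, pH 7.0. Cytosolic Ca2+ buffered with 5 mM HEDTA (10 µM) or unbuffered (300 µM). Test compound equilibrated for 4 min at set holding potential/Ca2+ before G-V from brief test steps. Concentration series (at least four) used steps to 160 mV at −70 to 70 mV. Hill and allosteric-scheme fits.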

BK channels (mSlo1) [5] = target: T2, BK channels (mSlo1); assay: NPo measurements at negative potentials in macropatches; type: cell-based
[6] = target: BK channel voltage sensors (mSlo1) (Mus musculus, UniProt Q08460); assay: Gating current measurements in inside-out macropatches; type: cell-based; settings: with 500 nM paxilline, 0 Ca^2+
Summary of the method: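 Inside-out macropatches from oocytes, room temperature (∼22–25°C). Pipette solution (mM): 127 TEA-OH, 125 methanesulfonic acid, 2 MgCl2, 10 HEPES, pH 7.0. Internal solution (mM): 141 NMDG, 135 methanesulfonic acid, 10 HEPES, 5 EGTA, pH 7.0. Voltage commands filtered at 20 kHz. Gating currents filtered at 10 kHz and sampled at 100 kHz. P/5 subtraction of capacitive and leak currents from −80 mV holding.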

BK channels (mSlo1) [7] = target: T2, BK channels (mSlo1); assay: Kinetics of onset of and recovery from paxilline inhibition of BK current; type: cell-based
Summary of the method: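 Oocyte inside-out patches with fast perfusion, room temperature. BK availability monitored by brief steps to 160 mV. Onset came from wash-in of 100 nM test compound at −80 mV, 300 µM Ca2+, fitted with single exponentials. Block rate was measured over 5–2,000 nM at −80 and −100 mV, with step interval cut to 0.2 s at highest concentrations. Recovery followed a switch in equilibration voltage or washout. Kd was derived from kinetic rates.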

[8] = target: Slo1-A313C channels (unmodified, MTSET-, MTSEA- or MTSES-modified) (Mus musculus, UniProt Q08460, A378C/C495S); assay: Paxilline block of Slo1-A313C currents before and after MTS modification; type: cell-based; settings: 100 nM paxilline; for fractional block: 0 mV
BK channels (Slo1) = BK channels (Slo1) (Mus musculus, UniProt Q08460); assay: Paxilline inhibition of BK current in the presence of bbTBA or 2 M sucrose; type: cell-based
[9] = target: T1, Slo1-C430S-A313C channels; assay: MTSET modification of A313C in closed BK channels, without and with paxilline; type: cell-based; settings: 500 nM paxilline, −80 mV, 0 Ca^2+
Summary of the method: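 Slo1-C430S-A313C channels in oocyte inside-out patches. 1 mM MTSET applied for 120 s at −80 mV holding in 0 Ca2+. Currents recorded with 300 µM Ca2+ before and after modification, with steps up to 200 mV. Separate control G-V sets were collected for modification without and with test compound.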

[10] = cited from earlier work
BK channel G311 mutant = settings: ref Zhou et al., 2010; cited from earlier work
[11] = test system: pH-regulated Slo3 K^+ channel; settings: cited from earlier work
[12] = in 100 nM paxilline, 10 µM Ca^2+, holding potential 0 mV
[13] = with 50 nM paxilline, all solutions 10 mM DTT, n = 7 patches

Sequence of Slo1-A313C channels (unmodified, MTSET-, MTSEA- or MTSES-modified) (Q08460 whole entry A378C/C495S): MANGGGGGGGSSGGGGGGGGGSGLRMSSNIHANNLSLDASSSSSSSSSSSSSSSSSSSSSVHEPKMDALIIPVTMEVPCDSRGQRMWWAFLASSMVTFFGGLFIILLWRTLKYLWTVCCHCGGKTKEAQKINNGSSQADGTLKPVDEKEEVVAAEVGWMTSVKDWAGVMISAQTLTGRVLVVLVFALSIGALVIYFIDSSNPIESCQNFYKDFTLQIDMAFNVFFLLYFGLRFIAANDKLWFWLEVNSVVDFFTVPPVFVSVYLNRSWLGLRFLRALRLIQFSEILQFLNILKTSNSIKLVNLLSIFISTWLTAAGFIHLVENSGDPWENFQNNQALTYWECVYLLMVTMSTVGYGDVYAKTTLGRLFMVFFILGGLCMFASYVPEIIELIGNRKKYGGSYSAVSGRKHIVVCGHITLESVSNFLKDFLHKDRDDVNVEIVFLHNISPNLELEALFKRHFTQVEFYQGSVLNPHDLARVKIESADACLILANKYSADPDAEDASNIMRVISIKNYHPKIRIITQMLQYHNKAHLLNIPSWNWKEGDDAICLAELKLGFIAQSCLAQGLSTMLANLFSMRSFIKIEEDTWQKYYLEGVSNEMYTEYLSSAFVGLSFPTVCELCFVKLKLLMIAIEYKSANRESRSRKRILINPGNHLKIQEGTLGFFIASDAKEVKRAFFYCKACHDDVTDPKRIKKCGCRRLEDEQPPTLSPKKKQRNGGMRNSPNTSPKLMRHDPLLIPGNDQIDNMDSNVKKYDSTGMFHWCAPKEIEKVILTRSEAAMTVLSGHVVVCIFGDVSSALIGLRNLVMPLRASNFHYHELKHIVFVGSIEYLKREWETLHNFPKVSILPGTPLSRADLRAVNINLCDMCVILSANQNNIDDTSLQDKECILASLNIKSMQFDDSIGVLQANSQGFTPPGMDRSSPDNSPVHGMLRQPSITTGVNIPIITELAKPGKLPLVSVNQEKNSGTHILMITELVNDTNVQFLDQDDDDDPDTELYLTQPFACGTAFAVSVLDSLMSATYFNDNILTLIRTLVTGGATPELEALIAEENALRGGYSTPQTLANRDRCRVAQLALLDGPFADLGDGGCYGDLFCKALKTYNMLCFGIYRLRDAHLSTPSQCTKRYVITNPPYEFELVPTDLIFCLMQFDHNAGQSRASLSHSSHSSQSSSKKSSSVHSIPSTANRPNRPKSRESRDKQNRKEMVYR
T1 sequence (Q08460 whole entry A378C/C495S): as above
Sequence of BK channels (Slo1) (Q08460 whole entry): as the sequence (Q08460 whole entry A378C/C495S) above, with C378A, S495C counted along it
T2 sequence (Q08460 whole entry): as the sequence (Q08460 whole entry A378C/C495S) above, with C378A, S495C counted along it
Sequence of BK channel voltage sensors (mSlo1) (Q08460 whole entry): as the sequence (Q08460 whole entry A378C/C495S) above, with C378A, S495C counted along it

SMILES: CCCCNc1ccc(C(=O)OCCN(C)C)cc1 [tetracaine]
affinity for closed channels relative to open channels (CNG channels): ~1,000 fold

SMILES: C[N+](C)(C)CCSS(C)(=O)=O.[Br-] [MTSET, [2-(trimethylammonium)ethyl] MTS bromide]
reduction in maximal conductance ([1]; closed BK channels): > 50%
time constant of modification of A313C of closed BK channels [1]: ~23 s

SMILES: CCCC[N+](CCCC)(CCCC)Cc1ccc(C(=O)c2ccccc2)cc1 [bbTBA, N-(4-[benzoyl]benzyl)-N,N,N-tributylammonium]
0-voltage forward rate (BK channels [2]): 6.7e+07 M⁻¹ s⁻¹
forward rate of block (BK channels [3]): 1.2e+08 M⁻¹ s⁻¹

SMILES: CC(C)(O)[C@H]1O[C@H]2CC[C@@]3(C)[C@@](O)(CC[C@H]4Cc5c([nH]c6ccccc56)[C@@]43C)C2=CC1=O [paxilline]
inhibition of current (BK channels (mSlo1) [4]; 10 nM paxilline, 0 mV, 10 µM Ca^2+ (Po <0.02), 4 min): over half
inhibition of current (BK channels (mSlo1) [4]; 100 nM paxilline, 0 mV, 10 µM Ca^2+ (Po <0.02), 4 min): essentially complete inhibition
inhibition of current (BK channels (mSlo1) [4]; 100 nM paxilline, holding potential 80 mV, 300 µM Ca^2+, 1 min of application): almost no inhibition
IC50 (BK channels (mSlo1) [4]; IC50 (Hill fit), equilibration 0 mV, 300 µM Ca^2+ (Po ∼0.65)): 0.0584 ± 0.0029 µM
IC50 (BK channels (mSlo1) [4]; IC50 (Hill fit), equilibration 40 mV, 300 µM Ca^2+ (Po ∼0.83)): 0.47 ± 0.0949 µM
IC50 (BK channels (mSlo1) [4]; IC50 (Hill fit), equilibration 70 mV, 300 µM Ca^2+ (Po ∼0.89)): 5.37 ± 1 µM
IC50 (BK channels (mSlo1) [4]; IC50 (Hill fit), equilibration −70 mV, 300 µM Ca^2+ (Po ∼0.1)): 0.0117 ± 0.0019 µM
IC50 (BK channels (mSlo1) [4]; IC50 for paxilline, as maximal Po was approached): ~10 µM
IC50 (BK channels (mSlo1) [4]; IC50 for paxilline, channels largely closed): ~0.01 µM
reduction in the C-O equilibrium constant L(0) (BK channels (mSlo1) [4]; binding of one paxilline molecule): > 500 fold
direct inhibition of the open state (BK channels (mSlo1) [4]; concentrations up to 10 µM): not directly inhibited
n (BK channels (mSlo1) [4]; fit of Scheme 1 (Eq. 1) to four equilibration conditions): 1.09 ± 0.11
Vh of G-V curve (BK channels (mSlo1) [4]; [12]): 24.75 ± 0.13 mV
z of G-V curve (BK channels (mSlo1) [4]; [12]): 0.86 ± 0.01 e
affinity for closed conformation relative to open conformation (BK channels (mSlo1) [4]; model-dependent analysis (Scheme 1)): > 500 fold and ~500 fold
difference between closed- and open-state affinity (BK channels (mSlo1) [4]; model-independent analysis of IC50 vs state occupancy, and overall conclusion): ~1,000 fold
Vh of G-V curve (BK channels (mSlo1) [4]; [13]): 21.21 ± 1.85 mV
z of G-V curve (BK channels (mSlo1) [4]; [13]): 0.79 ± 0.07 e
normalized NPo (BK channels (mSlo1) [5]; 100 nM paxilline, −80 mV, 300 µM Ca^2+): < 0.05
IC50 (BK channels (mSlo1) [5]; IC50 for reduction in normalized NPo, −80 mV, Hill fit with n = 1): 0.0055 ± 0.0011 µM
inhibition at 0.1 µM (BK channels (mSlo1) [5]; read-out: inhibition of BK current (NPo)): > 95%
Hill coefficient n (BK channels (mSlo1) [5]; −80 mV, 10 or 300 µM Ca^2+, Hill fit of normalized NPo): 0.85 ± 0.25
Vh of Qoff [6]: 130.2 ± 9.1 mV
Vh of Qon [6]: 131.4 ± 2.1 mV
z of Qoff [6]: 0.56 ± 0.035 e
z of Qon [6]: 0.54 ± 0.025 e
Kd (BK channels (mSlo1) [7]): 0.0129 µM
τon, time constant of onset of inhibition by wash-in (BK channels (mSlo1) [7]; 100 nM paxilline, −80 mV, 300 µM Ca^2+, four patches, mean ± STD): 26.3 ± 6.6 s
time constant of onset of inhibition after change in equilibration condition (BK channels (mSlo1) [7]; constant 100 nM paxilline, 80 to −80 mV, 300 µM Ca^2+, four patches, mean ± STD): 6.85 ± 1.79 s
difference in recovery time constant between 20 and 100 nM paxilline (BK channels (mSlo1) [7]; recovery at 0 mV in the constant presence of paxilline, seven patches): 1.6 fold
rate of inhibition of closed channels (slope of blocking rate vs [paxilline]) (BK channels (mSlo1) [7]; −80 and −100 mV, 300 µM Ca^2+, 5 to 2,000 nM paxilline): 2e+06 M⁻¹ s⁻¹
mean time constant of recovery (BK channels (mSlo1) [7]; −80 mV): 37.0 s
fractional block ([8]; MTSEA-modified Slo1-A313C, 10 µM Ca^2+ (Po ∼0.48)): ~0.5
inhibition relative to unmodified Slo1-A313C ([8]; MTSES-modified Slo1-A313C (Po ∼0.12)): only slightly weaker
fractional block ([8]; MTSET-modified Slo1-A313C, 10 µM Ca^2+ (Po ∼0.9)): < 0.1
block of Slo1-A313C current ([8]; unmodified A313C): strong block
reduction of current (BK channels (Slo1); 100 nM paxilline alone for ∼40 s, 0 mV, 10 µM Ca^2+): ~80%
reduction of the number of channels blocked by paxilline (BK channels (Slo1); 100 nM paxilline applied together with 100 µM bbTBA, 0 mV, 10 µM Ca^2+): ~50%
inhibition of BK current (BK channels (Slo1); 100 nM paxilline with 2 M sucrose in the cytosolic solution, 300 µM Ca^2+): only a weak inhibition
effect on MTSET modification of A313C in closed channels ([9]; 1 mM MTSET for 120 s): no difference in modification with or without paxilline
inhibition of BK current during MTSET application [9]: completely inhibited
logP [10]: 3.62
effect of G311 mutation on paxilline inhibition (BK channel G311 mutant): totally abolishes paxilline inhibition
sensitivity to paxilline inhibition [11]: resistant

Vh of activation (BK channels (Slo1); with 2 M sucrose, 300 µM Ca^2+, tail currents at −120 mV): −12.8 ± 3.3 mV
SMILES: OC[C@H]1O[C@@](CO)(O[C@H]2O[C@H](CO)[C@@H](O)[C@H](O)[C@H]2O)[C@@H](O)[C@@H]1O [sucrose]
